Test results: ChEMBL document CHEMBL1136765, “1,3-dioxolane-based ligands as a novel class of alpha1-adrenoceptor antagonists” (J Med Chem, 2003)

Experiments:
[1] = biological target: Alpha adrenergic receptor 1A and 1D (Rattus norvegicus) (UniProt P23944+P43140); test: Selectivity given as ratio of pKb value against Alpha-1D receptor to pKb value against alpha1A receptor in rat; type: functional
[2] = biological target: Adrenergic receptors; alpha-1 A & B (Homo sapiens) (UniProt P35348+P35368); test: Selectivity over alpha-1a/alpha-1b; type: protein assay
[3] = biological target: T1, Alpha-1A adrenergic receptor (Homo sapiens, UniProt P35348); test: Affinity constant towards human recombinant Alpha-1A adrenergic receptor using [3H]prazosin (from CHO cells) as radioligand by radioligand binding assay; type: cell-based
T1 sequence (P35348 whole entry): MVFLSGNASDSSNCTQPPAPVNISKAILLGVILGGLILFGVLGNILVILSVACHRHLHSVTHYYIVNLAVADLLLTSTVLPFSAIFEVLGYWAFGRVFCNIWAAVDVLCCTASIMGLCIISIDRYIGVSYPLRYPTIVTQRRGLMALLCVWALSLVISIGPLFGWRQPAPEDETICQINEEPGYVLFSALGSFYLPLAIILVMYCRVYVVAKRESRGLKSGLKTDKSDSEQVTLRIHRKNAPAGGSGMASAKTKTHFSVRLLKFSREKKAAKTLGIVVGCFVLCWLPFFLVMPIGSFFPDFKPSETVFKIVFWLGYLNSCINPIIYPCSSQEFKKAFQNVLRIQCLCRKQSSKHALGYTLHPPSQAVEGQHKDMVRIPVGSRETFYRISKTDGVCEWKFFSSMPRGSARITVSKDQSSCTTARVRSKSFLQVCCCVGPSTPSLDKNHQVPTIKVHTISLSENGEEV

[4] = biological target: T2, Alpha-1B adrenergic receptor (Homo sapiens, UniProt P35368); test: Affinity constant towards human recombinant Alpha-1B adrenergic receptor using [3H]prazosin (from CHO cells) as radioligand by radioligand binding assay; type: cell-based
T2 sequence (P35368 whole entry): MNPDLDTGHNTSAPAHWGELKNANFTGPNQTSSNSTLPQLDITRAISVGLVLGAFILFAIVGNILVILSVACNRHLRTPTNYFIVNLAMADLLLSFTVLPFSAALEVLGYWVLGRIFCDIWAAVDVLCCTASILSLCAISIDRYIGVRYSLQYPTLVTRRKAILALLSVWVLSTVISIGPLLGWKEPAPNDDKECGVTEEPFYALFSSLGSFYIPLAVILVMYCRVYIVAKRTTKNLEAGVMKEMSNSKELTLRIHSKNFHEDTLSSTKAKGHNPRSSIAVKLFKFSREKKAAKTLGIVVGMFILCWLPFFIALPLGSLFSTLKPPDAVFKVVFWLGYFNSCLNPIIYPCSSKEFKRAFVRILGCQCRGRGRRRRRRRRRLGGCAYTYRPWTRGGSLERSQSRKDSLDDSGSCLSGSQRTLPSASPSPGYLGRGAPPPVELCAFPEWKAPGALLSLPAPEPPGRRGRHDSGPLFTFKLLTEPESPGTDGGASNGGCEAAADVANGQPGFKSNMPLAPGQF
Method in brief: (§1)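 Membranes of CHO cells stably expressing each cloned human α1 subtype (30 µg protein) incubated with 0.1-0.4 nM [3H]prazosin in 50 mM Tris-HCl pH 7.4, 30 min at 25 °C, with competitor. Nonspecific binding with 10 µM phentolamine. Stopped by ice-cold buffer and filtration on PEI-pretreated filters. IC50 by curve fitting, Ki via Cheng-Prusoff. Mean of two to three experiments in triplicate.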

[5] = Selectivity given as ratio of pKb value against Alpha-1D receptor to pKb value against Alpha-1B receptor in rat; type: functional
[6] = biological target: T3, Alpha-1A adrenergic receptor (Rattus norvegicus) (UniProt P43140); test: Inhibition of (-)-noradrenaline-induced contraction of rat prostatic vas deferens (alpha1A receptor); type: functional
T3 sequence (whole entry): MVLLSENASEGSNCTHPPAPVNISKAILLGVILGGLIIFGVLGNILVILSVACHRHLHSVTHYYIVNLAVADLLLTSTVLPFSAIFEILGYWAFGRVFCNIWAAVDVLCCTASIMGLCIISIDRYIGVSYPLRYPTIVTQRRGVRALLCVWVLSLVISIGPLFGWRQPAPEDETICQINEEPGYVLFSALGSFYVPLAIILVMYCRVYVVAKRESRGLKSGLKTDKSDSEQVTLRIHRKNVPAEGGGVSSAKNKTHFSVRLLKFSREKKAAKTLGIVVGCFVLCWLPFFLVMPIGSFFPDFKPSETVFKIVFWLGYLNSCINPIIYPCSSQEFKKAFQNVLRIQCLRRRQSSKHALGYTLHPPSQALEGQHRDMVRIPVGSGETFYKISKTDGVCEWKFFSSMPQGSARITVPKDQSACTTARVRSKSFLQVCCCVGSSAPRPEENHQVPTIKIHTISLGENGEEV
Method in brief: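 Rat prostatic vas deferens portion equilibrated 60 min, washed every 15 min, primed twice with 10 µM noradrenaline, re-equilibrated 60 min; control noradrenaline concentration-response curve, then antagonist 30 min before repeat curve.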

[7] = biological target: T4, Alpha-1D adrenergic receptor (Homo sapiens, UniProt P25100); test: Affinity constant towards human recombinant Alpha-1D adrenergic receptor using [3H]prazosin (from CHO cells) as radioligand by radioligand binding assay; type: cell-based; method in brief: as §1
T4 sequence (P25100 whole entry): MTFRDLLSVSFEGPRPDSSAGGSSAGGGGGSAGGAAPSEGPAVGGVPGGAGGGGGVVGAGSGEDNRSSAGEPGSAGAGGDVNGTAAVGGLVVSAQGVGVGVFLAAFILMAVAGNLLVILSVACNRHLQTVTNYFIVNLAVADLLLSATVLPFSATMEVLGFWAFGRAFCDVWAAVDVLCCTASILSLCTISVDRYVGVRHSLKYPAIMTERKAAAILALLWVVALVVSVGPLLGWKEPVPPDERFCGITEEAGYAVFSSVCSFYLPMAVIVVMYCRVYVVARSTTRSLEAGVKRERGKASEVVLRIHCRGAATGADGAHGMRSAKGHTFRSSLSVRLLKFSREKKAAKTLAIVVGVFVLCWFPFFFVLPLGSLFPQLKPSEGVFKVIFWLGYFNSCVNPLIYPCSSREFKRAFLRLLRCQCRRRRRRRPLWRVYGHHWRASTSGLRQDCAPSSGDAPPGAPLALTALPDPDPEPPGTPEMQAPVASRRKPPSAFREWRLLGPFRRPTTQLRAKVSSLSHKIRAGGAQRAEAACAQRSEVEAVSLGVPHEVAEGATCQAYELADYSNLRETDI

[8] = biological target: Alpha adrenergic receptor (1a and 1d) (Homo sapiens) (UniProt P35348+P25100); test: Selectivity over human alpha-1d/alpha-1a receptor; type: protein assay
[9] = biological target: Alpha adrenergic receptor 1A and 1B (Rattus norvegicus) (UniProt P15823+P43140); test: Selectivity given as ratio of pKb value against alpha1A receptor to pKb value against alpha-1B receptor in rat; type: functional
Sequence of Alpha adrenergic receptor 1A and 1B (Rattus norvegicus) (P15823 whole entry, looked up, one chain of several): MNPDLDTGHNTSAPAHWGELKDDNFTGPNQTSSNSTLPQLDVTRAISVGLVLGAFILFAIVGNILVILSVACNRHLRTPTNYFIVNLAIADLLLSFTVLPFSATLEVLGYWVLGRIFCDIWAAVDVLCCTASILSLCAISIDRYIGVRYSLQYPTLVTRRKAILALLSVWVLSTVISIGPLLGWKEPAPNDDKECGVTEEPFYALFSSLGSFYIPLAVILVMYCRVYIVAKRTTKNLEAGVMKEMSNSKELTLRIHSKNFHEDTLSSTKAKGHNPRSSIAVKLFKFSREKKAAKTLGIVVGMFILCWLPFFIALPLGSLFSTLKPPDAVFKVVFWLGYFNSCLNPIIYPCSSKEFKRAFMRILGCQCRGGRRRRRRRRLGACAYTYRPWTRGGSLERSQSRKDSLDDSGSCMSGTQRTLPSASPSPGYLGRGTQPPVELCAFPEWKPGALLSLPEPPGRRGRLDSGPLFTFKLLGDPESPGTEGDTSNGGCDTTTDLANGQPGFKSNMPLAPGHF

Sequence of Alpha adrenergic receptor 1A and 1D (Rattus norvegicus) (P23944 whole entry, looked up, one chain of several): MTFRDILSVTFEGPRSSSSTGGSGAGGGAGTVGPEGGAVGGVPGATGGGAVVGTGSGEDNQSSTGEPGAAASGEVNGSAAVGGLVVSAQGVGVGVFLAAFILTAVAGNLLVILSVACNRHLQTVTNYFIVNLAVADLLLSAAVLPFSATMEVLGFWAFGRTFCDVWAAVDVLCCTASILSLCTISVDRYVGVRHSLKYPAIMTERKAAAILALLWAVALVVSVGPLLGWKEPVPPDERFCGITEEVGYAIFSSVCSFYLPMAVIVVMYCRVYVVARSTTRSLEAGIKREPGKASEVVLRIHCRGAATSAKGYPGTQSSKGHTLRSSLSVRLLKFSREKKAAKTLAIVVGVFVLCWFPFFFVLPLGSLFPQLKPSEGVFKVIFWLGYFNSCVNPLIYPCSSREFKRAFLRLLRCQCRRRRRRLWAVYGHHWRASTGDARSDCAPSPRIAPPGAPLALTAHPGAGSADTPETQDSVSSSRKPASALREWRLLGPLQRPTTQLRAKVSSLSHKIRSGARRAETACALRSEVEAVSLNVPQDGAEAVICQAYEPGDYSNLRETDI

SMILES	Selectivity [1]	Selectivity [2]	Ki [3]	Ki [4]	Selectivity [5]	pKb [6]	Ki [7]	Selectivity [8]	Selectivity [9]
O=C(O)C(=O)O.c1ccc(OCCNCC2COC(c3ccccc3)(c3ccccc3)O2)cc1 (stereo not given)	162	2	0.0372 µM	0.0631 µM	324	6.16	0.0115 µM	3	2
CN(CCOc1ccccc1)CC1COC(c2ccccc2)(c2ccccc2)O1.O=C(O)C(=O)O (stereo not given)	10	0.3	0.832 µM	0.257 µM	6	5.06	> 1 µM	< 0.9	0.6
COc1ccccc1OCCNCC1COC(c2ccccc2)(c2ccccc2)O1.O=C(O)C(=O)O (stereo not given)	13	2	0.0245 µM	0.0457 µM	20	–	0.00933 µM	3	1
C[N+](C)(CCOc1ccccc1)CC1COC(c2ccccc2)(c2ccccc2)O1.O=C([O-])C(=O)O (stereo not given)	> 15	0.6	0.0339 µM	0.0204 µM	4	< 5	> 1 µM	< 0.03	< 0.3
